In PubChem BioAssay AID504325 (Broad Institute, 2011) one finds AC50 and activity change, negative = cytotoxic data, which are given here for 42 compounds.

What is called AC50 is the concentration at which the activity in the assay is half-maximal.

Inconclusive results are not listed. Calls of active or inactive are those of the source.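 The calls were made as follows: active = every replicate test active, with falling signal and half-maximal potency at or below ten times the top dose; inconclusive = replicate tests give conflicting calls; inactive = all tests inactive, or signal shifts the wrong way.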

The test system of the first experiment is HMLE_sh_eGFP viability, CellTiter-Glo luminescence, 72 h. Description: cytotoxicity in HMLE_sh_eGFP control cells, dose response, counter-screen for breast cancer stem cell project, cell-based, dry powder, set 2 (AID 504325).
Conditions: not given
The procedure, abridged: (§1)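 Material – HMLE_sh_eGFP control breast epithelial cell line · Input – 2000 cells per well · Buffer or medium – medium without serum · Timing – about 72 h compound exposure at 37 °C · Detection – luminescent ATP detection, CellTiter-Glo diluted 1:3 in PBS · Benchmarks – DMSO-only neutral wells and puromycin positive wells on each plate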
Turning to `Cc1csc(NC(=O)/C=C/c2ccc(C(C)C)cc2)n1`, the AC50 is 2.83 µM.

As to `O=C(COc1c(Cl)cc(Cl)cc1Cl)N/N=C/c1ccc[nH]1`, the AC50 was 27.6 µM.

Turning to `CC(C)c1ccc(/C=C/C(=O)Nc2ccccc2)cc1`, the AC50 was 3.28 µM.

As to `Cn1cncc1/C=N/NC(=O)COc1ccc(Cl)cc1Cl`, the AC50 was 18.9 µM.

Regarding `Cc1csc(NC(=O)c2ccc(COc3ccccc3)o2)n1`, the AC50 was 13.3 µM.

In the case of `CC(C)c1ccc(/C=C/C(=O)NC2=NCCS2)cc1`, the AC50 was 8.92 µM.

Regarding `Cc1ccc(/C=N/NC(=O)COc2ccc(Cl)cc2Cl)[nH]1`, the AC50 is 16.9 µM.

As to `CC(C)(C)c1ccc2c(c1)OC(C(=O)N/N=C/c1ccc[nH]1)CO2` (configuration not stated), the AC50 was 15 µM.

Test system in a further experiment: not listed separately
The experiment is described as above. Conditions: HMLE_sh_eGFP viability, CellTiter-Glo luminescence, 72 h; at 30 µM (top of the series). The procedure, abridged: as §1
As to `Cc1ccccc1OCC(=O)N/N=C/c1ccc[nH]1`, the activity change, negative = cytotoxic is 5.25% (inactive).

As to `O=C(COc1ccc(Cl)cc1Cl)N/N=C/c1cnc[nH]1`, the activity change, negative = cytotoxic was -6.28% (inactive).

`CC(C)c1ccc(/C=C/C(=O)O)cc1`: the activity change, negative = cytotoxic is 16.2% (inactive).

For `N#Cc1ccccc1OCC(=O)N/N=C/c1ccc[nH]1`, the activity change, negative = cytotoxic is -7.45% (inactive).

For `CC(=O)Oc1ccccc1/C=C/C(=O)NC1=NCCS1`, the activity change, negative = cytotoxic was 0.09% (inactive).

`O=C(/C=C/c1ccccc1)NC1=NCCS1`: the activity change, negative = cytotoxic was -4.89% (inactive).

Take `CC(Oc1ccc(F)cc1Cl)C(=O)N/N=C/c1ccc[nH]1` (configuration not stated): the activity change, negative = cytotoxic was 16.8% (inactive).

For `COc1cc(/C=C/C(=O)NC2=NCCS2)cc(OC)c1OC`, the activity change, negative = cytotoxic is 0.088% (inactive).

With `O=C(/C=C/c1ccc(F)cc1)NC1=NCCS1`, the activity change, negative = cytotoxic was -0.331% (inactive).

As to `NNC(=O)COc1ccc(Cl)cc1Cl`, the activity change, negative = cytotoxic was -3.9% (inactive).

For `O=C(COc1ccc(Cl)cc1Cl)N/N=C/c1cccs1`, the activity change, negative = cytotoxic is 13.7% (inactive).

For `O=C(NC1=NCCS1)c1ccc(COc2ccccc2)o1`, the activity change, negative = cytotoxic is 12.9% (inactive).

`CCNC(=O)/C=C/c1ccc(C(C)C)cc1`: the activity change, negative = cytotoxic was 7.1% (inactive).

Consider `COc1ccc(/C=C/C(=O)NC2=NCCS2)cc1OC`, for which the activity change, negative = cytotoxic was -1.05% (inactive).

As for `COc1ccc(/C=C/C(=O)NC2=NCCS2)c(OC)c1`, the activity change, negative = cytotoxic is 3.11% (inactive).

For `CC(=O)Oc1ccc(/C=C/C(=O)NC2=NCCS2)cc1`, the activity change, negative = cytotoxic was -11.6% (inactive).

For `O=C(COc1ccccc1F)N/N=C/c1ccc[nH]1`, the activity change, negative = cytotoxic is 1.58% (inactive).

For `O=Cc1ccc[nH]1`, the activity change, negative = cytotoxic is 7.66% (inactive).

On to `Cc1ccccc1NCC(=O)N/N=C/c1ccc[nH]1`, for which the activity change, negative = cytotoxic is 7.91% (inactive).

`COc1ccc(OC)c(/C=C/C(=O)NC2=NCCS2)c1`: the activity change, negative = cytotoxic is 2.36% (inactive).

Consider `COc1ccc(/C=C/C(=O)NC2=NCCS2)c(OC)c1OC`, for which the activity change, negative = cytotoxic is -0.513% (inactive).

On to `O=C(O)c1ccc(COc2ccccc2)o1`, for which the activity change, negative = cytotoxic is 1.43% (inactive).

Turning to `CC(C)(C)c1ccc2c(c1)OC(C(=O)NN)CO2` (configuration not stated), the activity change, negative = cytotoxic is 15.8% (inactive).

For `O=C(COc1ccc(Cl)cc1Cl)N/N=C/c1ccc[nH]1`, the activity change, negative = cytotoxic was -54.1% (inactive).

As for `O=C(C#Cc1ccccc1)NC1=NCCS1`, the activity change, negative = cytotoxic was 9.83% (inactive).

Consider `O=C(CCc1ccccc1)NC1=NCCS1`, for which the activity change, negative = cytotoxic is 4.67% (inactive).

For `O=C(N/N=C/c1ccc[nH]1)c1cc2ccccc2o1`, the activity change, negative = cytotoxic is 13.1% (inactive).

For the compound `O=C(/C=C/c1cc(Cl)ccc1Cl)NC1=NCCS1`, the activity change, negative = cytotoxic is 3.58% (inactive).

As for `O=C(COc1ccc(Cl)cc1Cl)N/N=C/c1ccco1`, the activity change, negative = cytotoxic is 5.52% (inactive).

In the case of `O=C(COc1ccc(Cl)cc1)N/N=C/c1ccc[nH]1`, the activity change, negative = cytotoxic is 10.5% (inactive).

Take `O=C(N/N=C/c1ccc[nH]1)C1Cc2ccccc2O1` (configuration not stated): the activity change, negative = cytotoxic was -1.79% (inactive).

For the compound `COc1ccc(CCC(=O)N/N=C/c2ccc[nH]2)cc1`, the activity change, negative = cytotoxic was -0.101% (inactive).

In the case of `Cc1ccccc1/C=C/C(=O)NC1=NCCS1`, the activity change, negative = cytotoxic was 6.57% (inactive).

As for `Cn1c(C(=O)NC2=NCCS2)cc2ccccc21`, the activity change, negative = cytotoxic is 6.92% (inactive).
